# Data as given in ChEMBL document CHEMBL1137629, “Antiproliferative effect of dihydroxyacetone on Trypanosoma brucei bloodstream forms: cell cycle progression, subcellular alterations, and cell death” (Antimicrob Agents Chemother, 2007).
# The source made the active and inactive calls. The rule behind the calls is not given here.
# Tests used:
# Trypanosoma brucei [1] = assay: Induction of apoptosis-like programmed cell death in Trypanosoma brucei bloodstream form assessed as loss of mitochondrial-membrane potential at 100 nM after 24 hrs by TMRE staining; assay type: functional
# In short: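 T. brucei MITat 1.2 (EATRO 427) bloodstream forms were grown axenically at 37°C, 5% CO₂ and exposed to DHA for 24 h. Cells at 10⁶/ml were stained with 25 nM TMRE in culture medium for 30 min at 37°C and read at once by flow cytometry. Depolarization control: valinomycin 100 nM. Lower fluorescence signifies lost membrane potential.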
# Trypanosoma brucei [2] = assay: Trypanocidal activity against Trypanosoma brucei bloodstream form assessed as induction of autophagy at 5 uM after 24 hrs by transmission electron microscopy; assay type: functional, organism-based
# In short: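 Autophagy positive control. Bloodstream forms treated with 5 μM rapamycin (from a 50 mM ethanol stock), processed by glutaraldehyde/osmium fixation, uranyl acetate staining, resin embedding and sectioning for transmission electron microscopy.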
compound,measurement,setting,value
CC(C)[C@@H]1NC(=O)[C@H](C)OC(=O)[C@@H](C(C)C)NC(=O)[C@@H](C(C)C)OC(=O)[C@H](C(C)C)NC(=O)[C@H](C)OC(=O)[C@@H](C(C)C)NC(=O)[C@@H](C(C)C)OC(=O)[C@H](C(C)C)NC(=O)[C@H](C)OC(=O)[C@@H](C(C)C)NC(=O)[C@@H](C(C)C)OC1=O [VALINOMYCIN],Activity,Trypanosoma brucei [1],97.3%
CO[C@H]1C[C@@H]2CC[C@@H](C)[C@@](O)(O2)C(=O)C(=O)N2CCCC[C@H]2C(=O)O[C@H]([C@H](C)C[C@@H]2CC[C@@H](O)[C@H](OC)C2)CC(=O)[C@H](C)/C=C(\C)[C@@H](O)[C@@H](OC)C(=O)[C@H](C)C[C@H](C)/C=C/C=C/C=C/1C,Activity,Trypanosoma brucei [2],Active
